For data set [1], the target named is human GSK-3β (Homo sapiens, UniProt P49841). Briefly: In vitro GSK-3β inhibition: phosphorylation of primed substrate. The class given is biochemical.
Data set [2] in a line: Human liver microsomal stability. The class given is in vitro ADME. Particulars: 60 min, 1 and 10 μM. For orientation: Liver microsomes are vesicles of endoplasmic reticulum, rich in cytochrome P450 enzymes.
A short description of data set [3]: Mouse liver microsomal stability. The class given is in vitro ADME. The conditions noted are these: 60 min, 1 and 10 μM.
Data set [4] has as its system 15 kinases. The data set can be described thus: Selectivity studies against 15 kinases. The class given is biochemical. The conditions noted are these: 15 kinases (Supporting Information).
Data set [5] deals with C57BL/6J male mice. Briefly: Amphetamine–chlordiazepoxide locomotor hyperactivity procedure. The class given is in vivo.
The target in data set [6] is CYP3A4 (Homo sapiens, UniProt P08684). The data set can be described thus: Cytochrome P450 inhibition. The class given is in vitro ADME. Particulars: up to 10 μM of 3a.
Chain of CYP3A4 (P08684 whole entry): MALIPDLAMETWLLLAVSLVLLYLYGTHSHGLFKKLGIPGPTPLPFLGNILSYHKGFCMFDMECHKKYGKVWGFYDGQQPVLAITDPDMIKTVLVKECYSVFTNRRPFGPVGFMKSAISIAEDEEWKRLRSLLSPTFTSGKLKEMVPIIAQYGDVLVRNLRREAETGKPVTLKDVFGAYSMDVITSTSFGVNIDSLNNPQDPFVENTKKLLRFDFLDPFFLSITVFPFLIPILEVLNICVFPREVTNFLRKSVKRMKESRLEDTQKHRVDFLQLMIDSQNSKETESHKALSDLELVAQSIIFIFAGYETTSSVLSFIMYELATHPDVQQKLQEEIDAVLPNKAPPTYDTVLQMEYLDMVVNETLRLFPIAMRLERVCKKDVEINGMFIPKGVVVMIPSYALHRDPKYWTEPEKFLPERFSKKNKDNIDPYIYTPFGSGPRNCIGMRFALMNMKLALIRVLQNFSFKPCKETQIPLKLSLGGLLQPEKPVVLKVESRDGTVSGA
Data set [7] relates to ClockΔ19 mutant mice. The data set can be described thus: Locomotor activity in CLOCK mutant mice. Particulars: 12.5 mgkg^−1 i.p. once a day for five days, 2 h recording. The data set is classed as in vivo.
In data set [8] the target is T1, CYP2B6 (Homo sapiens, UniProt P20813).
T1 sequence (P20813 1-491): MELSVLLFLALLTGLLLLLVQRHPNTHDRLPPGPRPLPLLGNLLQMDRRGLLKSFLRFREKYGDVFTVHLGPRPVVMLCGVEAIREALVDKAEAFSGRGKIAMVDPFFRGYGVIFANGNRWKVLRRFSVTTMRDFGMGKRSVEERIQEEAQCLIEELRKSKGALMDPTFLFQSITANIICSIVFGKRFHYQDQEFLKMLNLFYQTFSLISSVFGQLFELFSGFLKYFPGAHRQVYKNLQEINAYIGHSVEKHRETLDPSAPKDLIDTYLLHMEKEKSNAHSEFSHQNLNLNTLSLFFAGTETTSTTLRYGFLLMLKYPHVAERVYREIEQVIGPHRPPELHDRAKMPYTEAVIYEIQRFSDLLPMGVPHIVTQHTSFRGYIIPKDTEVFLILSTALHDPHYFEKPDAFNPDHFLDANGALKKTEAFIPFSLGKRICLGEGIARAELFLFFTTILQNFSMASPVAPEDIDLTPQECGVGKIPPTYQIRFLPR
Briefly: Cytochrome P450 inhibition. The data set is classed as in vitro ADME. The conditions noted are these: up to 10 μM of 3a.

In data set [9] the target is CYP2C9 (Homo sapiens, UniProt P11712). The data set can be described thus: Cytochrome P450 inhibition. The class given is in vitro ADME. Particulars: up to 10 μM of 3a.
Chain of CYP2C9 (P11712 whole entry): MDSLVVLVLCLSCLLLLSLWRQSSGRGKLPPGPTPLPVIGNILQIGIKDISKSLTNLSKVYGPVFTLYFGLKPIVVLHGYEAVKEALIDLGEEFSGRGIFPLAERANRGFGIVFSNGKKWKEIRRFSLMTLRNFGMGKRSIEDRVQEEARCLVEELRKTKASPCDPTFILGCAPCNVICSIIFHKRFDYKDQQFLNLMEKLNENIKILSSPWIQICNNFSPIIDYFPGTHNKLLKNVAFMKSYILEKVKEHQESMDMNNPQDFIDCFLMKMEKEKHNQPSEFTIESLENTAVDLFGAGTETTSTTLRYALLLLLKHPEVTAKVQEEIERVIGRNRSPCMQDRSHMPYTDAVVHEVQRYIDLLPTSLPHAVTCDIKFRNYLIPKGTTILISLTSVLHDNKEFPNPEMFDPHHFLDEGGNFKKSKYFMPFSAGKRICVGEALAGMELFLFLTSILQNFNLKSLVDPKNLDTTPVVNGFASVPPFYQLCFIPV
The target of data set [10] is CYP2C19 (Homo sapiens, UniProt P33261). The data set can be described thus: Cytochrome P450 inhibition. The class given is in vitro ADME. The conditions noted are these: up to 10 μM of 3a.
Chain of CYP2C19 (P33261 whole entry): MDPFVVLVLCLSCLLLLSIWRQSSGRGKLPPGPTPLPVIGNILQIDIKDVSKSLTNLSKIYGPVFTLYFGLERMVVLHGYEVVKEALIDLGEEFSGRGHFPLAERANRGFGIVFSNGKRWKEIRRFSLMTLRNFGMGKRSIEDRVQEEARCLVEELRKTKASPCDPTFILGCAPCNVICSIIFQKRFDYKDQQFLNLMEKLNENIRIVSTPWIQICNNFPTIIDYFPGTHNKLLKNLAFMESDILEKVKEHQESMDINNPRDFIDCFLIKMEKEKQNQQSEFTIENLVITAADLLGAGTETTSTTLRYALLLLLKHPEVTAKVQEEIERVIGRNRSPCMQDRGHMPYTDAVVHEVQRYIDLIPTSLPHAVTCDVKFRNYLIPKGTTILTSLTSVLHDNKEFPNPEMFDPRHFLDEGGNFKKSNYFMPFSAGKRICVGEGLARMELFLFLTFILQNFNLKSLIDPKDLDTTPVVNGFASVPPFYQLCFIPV
For data set [11], the system named is C57BL/6J male mice. The data set can be described thus: Prepulse inhibition of the acoustic startle response. The class given is in vivo. Particulars: 30 min pretreatment. The method, boiled down: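 Male C57BL/6J mice given test compound (10 or 25 mgkg−1) or vehicle i.p. in 10% DMSO, 30 min before testing. 5 min habituation to 70 dB background noise, then six startle-alone trials. Ten blocks of randomized null, 120 dB startle, prepulse (4/8/12 dB above background)+startle, and prepulse-alone trials. PPI = [1−(prepulse+startle)/startle amplitude]×100%. n=8–14 per group; repeated-measures ANOVA.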

A short description of data set [12]: Aqueous solubility, HPLC-based method. The data set is classed as physicochemical.
Data set [13] concerns the target CYP2D6 (Homo sapiens, UniProt P10635). The data set can be described thus: Cytochrome P450 inhibition. The conditions noted are these: up to 10 μM of 3a. The class given is in vitro ADME.
Data set [14] addresses T2, CYP1A2 (Homo sapiens, UniProt P05177).
T2 sequence (P05177 1-516): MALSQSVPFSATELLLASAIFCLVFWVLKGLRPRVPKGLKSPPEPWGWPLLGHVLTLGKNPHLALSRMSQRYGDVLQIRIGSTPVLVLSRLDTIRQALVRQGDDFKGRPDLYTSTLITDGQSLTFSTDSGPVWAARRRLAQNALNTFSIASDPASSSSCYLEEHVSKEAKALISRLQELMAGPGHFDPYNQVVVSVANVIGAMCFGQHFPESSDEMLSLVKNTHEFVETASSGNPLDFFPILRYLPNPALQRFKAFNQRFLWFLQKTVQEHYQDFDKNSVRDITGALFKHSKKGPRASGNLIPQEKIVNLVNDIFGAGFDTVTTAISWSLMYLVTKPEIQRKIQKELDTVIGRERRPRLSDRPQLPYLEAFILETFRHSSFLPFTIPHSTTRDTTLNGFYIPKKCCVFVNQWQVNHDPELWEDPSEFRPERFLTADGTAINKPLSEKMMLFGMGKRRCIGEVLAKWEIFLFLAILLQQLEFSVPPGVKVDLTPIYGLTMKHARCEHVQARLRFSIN
The data set can be described thus: Cytochrome P450 inhibition. The class given is in vitro ADME. Particulars: up to 10 μM of 3a.

[15] abbreviates: primed substrate 20 μm, 10 μm ATP, tested at Reaction Biology Inc.

Where two headings read alike, the source gives them in different places.

Chain of human GSK-3β (P49841 whole entry): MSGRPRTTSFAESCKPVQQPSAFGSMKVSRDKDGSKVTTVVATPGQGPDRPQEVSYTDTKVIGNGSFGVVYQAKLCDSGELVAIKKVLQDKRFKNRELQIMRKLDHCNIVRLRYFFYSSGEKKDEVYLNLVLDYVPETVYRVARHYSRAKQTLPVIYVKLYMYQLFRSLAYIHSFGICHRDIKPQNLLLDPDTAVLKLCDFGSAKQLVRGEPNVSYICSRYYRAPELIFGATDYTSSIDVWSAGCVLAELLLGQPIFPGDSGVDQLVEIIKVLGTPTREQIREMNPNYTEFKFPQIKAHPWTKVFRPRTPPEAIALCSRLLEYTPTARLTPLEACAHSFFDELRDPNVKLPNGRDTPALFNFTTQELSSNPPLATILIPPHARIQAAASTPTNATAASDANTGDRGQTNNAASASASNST
Chain of CYP2D6 (P10635 whole entry): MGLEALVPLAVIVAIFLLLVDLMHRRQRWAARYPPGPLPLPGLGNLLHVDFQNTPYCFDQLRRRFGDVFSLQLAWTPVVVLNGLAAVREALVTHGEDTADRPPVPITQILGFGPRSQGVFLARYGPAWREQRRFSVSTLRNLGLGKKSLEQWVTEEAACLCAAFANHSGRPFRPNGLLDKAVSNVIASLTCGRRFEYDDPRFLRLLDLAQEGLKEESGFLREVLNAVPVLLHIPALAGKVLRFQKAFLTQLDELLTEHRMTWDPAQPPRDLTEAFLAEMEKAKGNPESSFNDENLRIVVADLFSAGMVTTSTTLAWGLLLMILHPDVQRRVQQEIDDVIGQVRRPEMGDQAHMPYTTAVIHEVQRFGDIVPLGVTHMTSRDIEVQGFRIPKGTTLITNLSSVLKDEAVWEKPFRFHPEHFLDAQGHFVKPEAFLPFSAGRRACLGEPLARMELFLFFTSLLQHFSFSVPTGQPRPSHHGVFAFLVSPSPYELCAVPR

The term IC50 denotes the point on the concentration scale where inhibition reaches its midpoint. Low readings indicate higher potency, high ones lower potency. In [1] (setting [15]), `O=C1NC(=O)C(c2cn(C3CCNCC3)c3ccc(Br)cc23)=C1c1coc2ccccc12` [3 f, 3-Benzofuran-3-yl-4-(5-bromo-1-piperidin-4-yl-1H-indol-3-yl)-pyr-role-2,5-dione] yielded a half-maximal inhibitory concentration (IC50) of 684 ± 17 nM.

Regarding `O=C1NC(=O)C(c2cn(C3CCNCC3)c3ccccc23)=C1c1coc2ccccc12` [Compound 3a, 3-Benzofuran-3-yl-4-(1-piperidin-4-yl-1H-indol-3-yl)-pyrrole-2,5-dione], the “compound remained after incubation with liver microsomes” value in [2] and in [3] was “more than 83%” in each case. For the same compound, in data set [4], the kinase selectivity result was “reasonably selective amongst other kinases with the exception of PKA and PKC-b2”. Moreover, in data set [5] (3 mgkg^−1 i.p., 5 min pretreatment), the “activity in the Amph/CDP assay” value is on record as “not active”. Further, the baseline locomotor activity result in data set [5] (doses higher than 10 mgkg^−1) is reported as “reductions in baseline locomotor activity”. Also, the midpoint of inhibition in data set [1], the IC50, lay at 67 ± 6 nM. The CYP3A4 inhibition in [6] is listed as at most 30%. Besides, in data set [7], the “locomotor hyperactivity in response to novelty (beam breaks)” value is “attenuation of the locomotor hyperactivity”. The compound also showed a CYP2B6 inhibition in data set [8] of at most 30%. In addition, the CYP2C9 inhibition in data set [9] is reported as at most 30%. For the same compound, in data set [10], the CYP2C19 inhibition is reported as at most 30%. In addition, the “prepulse inhibition (PPI)” value in data set [11] (10 mgkg^−1 i.p.) is given as “not active”; in data set [11] (25 mgkg^−1 i.p.), “enhanced PPI”. Moreover, the aqueous solubility in [12] is recorded as 196 mgL^−1. The compound also showed a CYP2D6 inhibition in [13] of at most 30%. The compound also showed a CYP1A2 inhibition in [14] of at most 30%.

In turn, `COc1ccc2c(C3=C(c4cn(C5CCNCC5)c5ccccc45)C(=O)NC3=O)coc2c1` [Compound 3b, 3-(6-Methoxy-benzofuran-3-yl)-4-(1-piperidin-4-yl-1H-indol-3-yl)-pyrrole-2,5-dione] had a 50% inhibitory concentration (IC50) in data set [1] of 629 ± 32 nM.

With `COc1cccc2c(C3=C(c4cn(C5CCNCC5)c5ccccc45)C(=O)NC3=O)coc12` [Compound 3c, 3-(7-Methoxy-benzofuran-3-yl)-4-(1-piperidin-4-yl-1H-indol-3-yl)-pyrrole-2,5-dione], the 50% inhibitory concentration (IC50) in [1] is 134 ± 5 nM.

In data set [1] (setting [15]), `O=C1NC(=O)C(c2cn(C3CCNCC3)c3ccc(F)cc23)=C1c1coc2ccccc12` [Compound 3d, 3-Benzofuran-3-yl-4-(5-fluoro-1-piperidin-4-yl-1H-indol-3-yl)-pyr-role-2,5-dione] displayed a 50% inhibitory concentration (IC50) of 30 ± 4 nM.

`O=C1NC(=O)C(c2cn(C3CCNCC3)c3ccc(Cl)cc23)=C1c1coc2ccccc12` [Compound 3e, 3-Benzofuran-3-yl-4-(5-chloro-1-piperidin-4-yl-1H-indol-3-yl)-pyr-role-2,5-dione] yielded an IC50 in data set [1] (setting [15]) of 272 ± 27 nM.

`COc1cccc2c(C3=C(c4cn(C5CCNCC5)c5ccc(F)cc45)C(=O)NC3=O)coc12` [Compound 3g, 3-(5-Fluoro-1-piperidin-4-yl-1H-indol-3-yl)-4-(7-methoxy-benzo-furan-3-yl)-pyrrole-2,5-dione]: in data set [1], the midpoint of inhibition, the IC50, lay at 28 ± 4 nM.

In data set [1], `CN1CCC(n2cc(C3=C(c4coc5ccccc45)C(=O)NC3=O)c3ccccc32)CC1` [Compound 3h, 3-Benzofuran-3-yl-4-[1-(1-methyl-piperidin-4-yl)-1H-indol-3-yl]-pyrrole-2,5-dione] showed a half-maximal inhibitory concentration (IC50) of 155 ± 2 nM.

`O=C1NC(=O)C(c2cn(C3CCN(Cc4ccccn4)CC3)c3ccccc23)=C1c1coc2ccccc12` [Compound 3i, 3-Benzofuran-3-yl-4-[1-(1-pyridin-2-ylmethyl-piperidin-4-yl)-1H-indol-3-yl]-pyrrole-2,5-dione] gave a half-maximal inhibitory concentration (IC50) in data set [1] of 110 ± 4 nM.

For `O=C1NC(=O)C(c2cn(C3CCN(Cc4ccncc4)CC3)c3ccccc23)=C1c1coc2ccccc12` [Compound 3j, 3-Benzofuran-3-yl-4-[1-(1-pyridin-4-ylmethyl-piperidin-4-yl)-1H-indol-3-yl]-pyrrole-2,5-dione], it took 65 ± 4 nM to reach half-maximal inhibition in data set [1] (IC50).

In [1], `O=C1NC(=O)C(c2cn(C3CCN(C(=O)N4CCOCC4)CC3)c3ccccc23)=C1c1coc2ccccc12` [Compound 3k, 3-Benzofuran-3-yl-4-{1-[1-(morpholine-4-carbonyl)-piperidin-4-yl]-1H-indol-3-yl}-pyrrole-2,5-dione] showed an IC50 of 10 ± 2 nM.

For `O=C1NC(=O)C(c2cn(C3CCN(C(=O)c4ccccn4)CC3)c3ccccc23)=C1c1coc2ccccc12` [Compound 3l, 3-Benzofuran-3-yl-4-{1-[1-(pyridine-2-carbonyl)-piperidin-4-yl]-1H-indol-3-yl}-pyrrole-2,5-dione], the half-inhibitory concentration (IC50) in data set [1] is 6 ± 1 nM.

Consider `O=C1NC(=O)C(c2cn(C3CCN(C(=O)c4cccnc4)CC3)c3ccccc23)=C1c1coc2ccccc12` [Compound 3m, 3-Benzofuran-3-yl-4-{1-[1-(pyridine-3-carbonyl)-piperidin-4-yl]-1H-indol-3-yl}-pyrrole-2,5-dione], for which the midpoint of inhibition in data set [1], the IC50, lay at 8 ± 2 nM.

Turning to `O=C1NC(=O)C(c2cn(C3CCN(C(=O)c4ccncc4)CC3)c3ccccc23)=C1c1coc2ccccc12` [Compound 3n, 3-Benzofuran-3-yl-4-{1-[1-(pyridine-4-carbonyl)-piperidin-4-yl]-1H-indol-3-yl}-pyrrole-2,5-dione], in [1], the 50% inhibitory concentration (IC50) stood at 4 ± 1 nM.

With `O=C1NC(=O)C(c2cn(C3CCN(C(=O)c4cnccn4)CC3)c3ccccc23)=C1c1coc2ccccc12` [Compound 3o, 3-Benzofuran-3-yl-4-{1-[1-(pyrazine-2-carbonyl)-piperidin-4-yl]-1H-indol-3-yl}-pyrrole-2,5-dione], half-maximal inhibition in [1] (IC50) was put at 4 ± 1 nM.

For `NCC(=O)N1CCC(n2cc(C3=C(c4coc5ccccc45)C(=O)NC3=O)c3ccccc32)CC1` [Compound 3p, 3-{1-[1-(2-Amino-acetyl)-piperidin-4-yl]-1H-indol-3-yl}-4-benzofuran-3-yl-pyrrole-2,5-dione], the IC50 in [1] came out at 55 ± 2 nM.

For `Cc1nonc1C(=O)N1CCC(n2cc(C3=C(c4coc5ccccc45)C(=O)NC3=O)c3ccccc32)CC1` [Compound 3q, 3-Benzofuran-3-yl-4-{1-[1-(4-methyl-furazan-3-carbonyl)-piperidin-4-yl]-1H-indol-3-yl}-pyrrole-2,5-dione], the IC50 in data set [1] amounted to 25 ± 2 nM.

The values are drawn from PMC3428230 (ChemMedChem, 2011).
